In brackets after ≈: the same amount, converted by molar mass. Values belong to the compound of their own block, whether it stands above or below them.
Assays:
[1] = Selectivity index, ratio of IC50 for cytotoxicity against mouse L929 cells to IC50 for antitrypanosomal activity against Trypanosoma brucei brucei 427 bloodstream forms; assay type: toxicity, cell-based; details: read-out: Ratio IC50
[2] = Apparent permeability in MDCK2-MDR1 cells at 3 uM incubated over 150 mins at 37 degC by LC-MS/MS method; assay type: ADME, cell-based, Canis lupus familiaris; details: dog, MDCK-MDR1
Procedure, shortened: (§1)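 MDCK-MDR1 monolayer, apical-to-basolateral transport of compound at 3 μM, run with and without P-gp inhibitor GF120918 (2 μM). Apparent permeability (Papp) recorded; absorption quotient AQ = (Papp+918 − Papp)/Papp+918. Propranolol served as CNS-positive reference.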

Mus musculus = assay: Time duration during which drug level in brain stays at or above MIC for antitrypanosomal activity against Trypanosoma brucei brucei TREU 667 infected in Webster mouse at 25 mg/kg, po bid; assay type: ADME, organism-based; details: in vivo
[3] = Half life in mouse liver S9 subcellular fraction; assay type: ADME
Procedure, shortened: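 Metabolic stability: compounds incubated 1 h with CD-1 mouse liver S9 subcellular fractions; half-life derived.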

[4] = Absorption quotient in MDCK2-MDR1 cells assessed as (Papp + GF120918 - Papp)/(Papp + GF120918) ratio at 3 uM incubated over 150 mins at 37 degC in presence of P-gp inhibitor GF120918 by LC-MS/MS method; assay type: ADME, cell-based, Canis lupus familiaris; details: dog, mdck-mdr1, 2.5 h; procedure, shortened: as §1
[5] = Selectivity index, ratio of IC50 for cytotoxicity against human MRC5 cells to IC50 for antitrypanosomal activity against Trypanosoma brucei brucei 427 bloodstream forms; assay type: toxicity, cell-based; details: read-out: Ratio IC50
Procedure, shortened: (§2)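 IC50 for growth inhibition of T. b. brucei 427, with cytotoxicity measured against human lung fibroblasts (MRC-5). Means of two or more independent experiments. Selectivity index is MRC-5 IC50 over T. b. brucei IC50.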

[6] = Ratio of drug level in brain to plasma in CD1 mouse at 78 mg/kg, po after 0.25 to 24 hrs by LC-MS/MS method; assay type: ADME, organism-based; details: read-out: BPR
[7] = test system: Trypanosoma brucei brucei; assay: Antitrypanosomal activity against Trypanosoma brucei brucei 427 bloodstream forms; assay type: functional, organism-based; procedure, shortened: as §2
[8] = test system: Trypanosoma brucei brucei; assay: Antitrypanosomal activity against Trypanosoma brucei brucei TREU 667 infected in Swiss Webster mouse assessed as infection cure rate at 25 mg/kg, po qd for 7 days starting 21 days post-infection (reference value: 0%); assay type: functional
[9] = test system: Trypanosoma brucei brucei; assay: Antitrypanosomal activity against Trypanosoma brucei brucei TREU 667 infected in Swiss Webster mouse assessed as mean relapse time at 10 mg/kg, ip administered as single dose on day 21 post-infection (reference value: 31 days); assay type: functional
Procedure, shortened: (§3)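 CNS (stage 2) model: mice infected with T. b. brucei TREU 667. Berenil given as a single i.p. dose of 10 mg/kg on day 4 or on day 21 post-infection. Cure rate and mean relapse time recorded against vehicle-treated controls.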

[10] = test system: Trypanosoma brucei brucei; assay: Antitrypanosomal activity against Trypanosoma brucei brucei TREU 667 infected in Swiss Webster mouse assessed as infection cure rate at 10 mg/kg, ip administered as single dose on day 4 post-infection (reference value: 0%); assay type: functional; procedure, shortened: as §3
[11] = test system: Trypanosoma brucei brucei; assay: Antitrypanosomal activity against Trypanosoma brucei brucei TREU 667 infected in Swiss Webster mouse assessed as infection cure rate at 10 mg/kg, ip administered as single dose on day 21 post-infection (reference value: 0%); assay type: functional; procedure, shortened: as §3
[12] = test system: Trypanosoma brucei brucei; assay: Antitrypanosomal activity against Trypanosoma brucei brucei TREU 667 infected in Swiss Webster mouse assessed as infection cure rate at 200 mg/kg, po qd for 5 days; assay type: functional

SMILES: O=[N+]([O-])c1cn2c(n1)OC[C@@H](Oc1cc(-c3ccc(C(F)(F)F)nc3)ccn1)C2
selectivity ratio [1]: > 3.6

SMILES: O=C(Nc1ccc2c(c1)B(O)OC2)c1ccc(F)cc1C(F)(F)F
Time (Mus musculus): 12 h

SMILES: O=[N+]([O-])c1cn2c(n1)OCC(COc1ccc(-c3ccc(C(F)(F)F)cc3)nc1)C2 (stereo not given)
selectivity ratio [1]: > 36
Papp A→B at 2.5 h, 3 µM [2]: 11.7 ×10⁻⁶ cm/s

SMILES: COc1ccc(-c2ccc(O[C@@H]3COc4nc([N+](=O)[O-])cn4C3)nc2)cn1
selectivity ratio [1]: > 3.7

SMILES: O=[N+]([O-])c1cn2c(n1)OC[C@@H](OCCCc1ccc(-c3ccc(Oc4ccc(C(F)(F)F)cc4)cc3)cc1)C2
selectivity ratio [1]: > 43

SMILES: O=[N+]([O-])c1cn2c(n1)[S@+]([O-])C[C@@H](OCc1ccc(OC(F)(F)F)cc1)C2
selectivity ratio [1]: > 143

SMILES: O=[N+]([O-])c1cn2c(n1)[S+]([O-])CC(OCc1ccc(-c3ccc(OC(F)(F)F)cc3)cn1)C2 (stereo not given)
selectivity ratio [5]: > 500

SMILES: O=[N+]([O-])c1cn2c(n1)[S+]([O-])CC(OCc1ccc(OC(F)(F)F)cc1)C2 (stereo not given)
selectivity ratio [1]: > 63

SMILES: O=[N+]([O-])c1cn2c(n1)[S+]([O-])CC(OCc1ccc(OCc3ccccc3)cc1)C2 (stereo not given)
selectivity ratio [1]: > 667

SMILES: O=[N+]([O-])c1cn2c(n1)S(=O)(=O)CC(OCc1ccc(OC(F)(F)F)cc1)C2 (stereo not given)
selectivity ratio [1]: > 11

SMILES: O=[N+]([O-])c1cn2c(n1)OC[C@@H](NCc1ccc(OC(F)(F)F)cc1)C2
selectivity ratio [1]: > 13
Kp [6]: 2 to 3

SMILES: CC(=O)NCC(=O)O.CC(=O)NCC(=O)O.N=C(N)c1ccc(/N=N/Nc2ccc(C(=N)N)cc2)cc1 [DIMINAZENE DIACETURATE]
Time [9]: 41 days
Activity [10]: 100%
Activity [11]: 0%

SMILES: CSc1ccc(OCc2ncc([N+](=O)[O-])n2C)cc1 [FEXINIDAZOLE]
Activity [12]: 88%

Now from value to compound, other results behind:

Papp A→B at 2.5 h, 3 µM [2]: 3.5 ×10⁻⁶ cm/s
SMILES: O=[N+]([O-])c1cn2c(n1)OC[C@@H](OCC#Cc1ccc(-c3ccc(C(F)(F)F)cc3)cn1)C2
selectivity ratio [1]: > 19

Papp A→B at 2.5 h, 3 µM [2]: 7.4 ×10⁻⁶ cm/s
SMILES: O=[N+]([O-])c1cn2c(n1)OCC(COc1ccc(-c3ccc(OC(F)(F)F)cc3)nc1)C2 (stereo not given)
selectivity ratio [1]: > 12

t1/2 [3]: 50 min
SMILES: CC1(COCc2ccc(OCc3ccccc3)cc2)Cn2cc([N+](=O)[O-])nc2[S+]1[O-] (stereo not given)
selectivity ratio [1]: > 77

t1/2 [3]: 31 min
Ratio [4]: 0
SMILES: CC1(COCc2ccc(OCc3ccccc3)cc2)Cn2cc([N+](=O)[O-])nc2S1 (stereo not given)
selectivity ratio [1]: > 4.5

t1/2 [3]: 67 min
SMILES: O=[N+]([O-])c1cn2c(n1)SC(COCc1ccc(OCc3ccccc3)cc1)C2 (stereo not given)
selectivity ratio [1]: > 22

t1/2 [3]: 38 min
SMILES: CN1CC(OCc2ccc(OCc3ccccc3)cc2)Cn2nc([N+](=O)[O-])cc21 (stereo not given)
selectivity ratio [1]: > 3.3

Papp A→B at 2.5 h, 3 µM [2]: 3.69 ×10⁻⁶ cm/s
SMILES: O=[N+]([O-])c1cn2c(n1)S(=O)(=O)CC(OCc1ccc(OCc3ccccc3)cc1)C2 (stereo not given)
selectivity ratio [1]: > 303

IC50 [7]: 0.29 µg/mL (≈ 0.79 µM)
Time (Mus musculus): 24 h
SMILES: CC1(C)OB(O)c2cc(NC(=O)c3ccc(F)cc3C(F)(F)F)ccc21 [ACOZIBOROLE]
Activity [8]: 100%
